≈ marks a conversion by molar mass, not a printed value.
Tests used:
[1] = system: Acinetobacter baumannii; assay: Antimicrobial activity against Acinetobacter baumannii B46 by broth microdilution method; assay type: functional
[2] = system: Acinetobacter baumannii; assay: Antimicrobial activity against Acinetobacter baumannii C75 in presence of efflux pump inhibitor phenyl-arginine-beta-naphthylamide by broth microdilution method; assay type: functional
[3] = system: Acinetobacter baumannii; assay: Antimicrobial activity against Acinetobacter baumannii A24D after 4 days in presence of efflux pump inhibitor phenyl-arginine-beta-naphthylamide by broth microdilution method; assay type: functional; conditions: 96 h
[4] = system: Acinetobacter baumannii; assay: Antimicrobial activity against Acinetobacter baumannii A24D after 4 days by broth microdilution method; assay type: functional; conditions: 96 h
[5] = system: Acinetobacter baumannii; assay: Antimicrobial activity against Acinetobacter baumannii A24 in presence of efflux pump inhibitor phenyl-arginine-beta-naphthylamide by broth microdilution method; assay type: functional
[6] = system: Acinetobacter baumannii; assay: Antimicrobial activity against Acinetobacter baumannii A24B after 4 days by broth microdilution method; assay type: functional; conditions: 96 h
[7] = system: Acinetobacter baumannii; assay: Antimicrobial activity against Acinetobacter baumannii B46 in presence of efflux pump inhibitor phenyl-arginine-beta-naphthylamide by broth microdilution method; assay type: functional
[8] = system: Acinetobacter baumannii; assay: Antimicrobial activity against Acinetobacter baumannii C75 by broth microdilution method; assay type: functional
[9] = system: Acinetobacter baumannii; assay: Antimicrobial activity against Acinetobacter baumannii D54 by broth microdilution method; assay type: functional
[10] = system: Acinetobacter baumannii; assay: Antimicrobial activity against Acinetobacter baumannii A24A after 4 days by broth microdilution method; assay type: functional; conditions: 96 h
[11] = system: Acinetobacter baumannii; assay: Antimicrobial activity against Acinetobacter baumannii A24 by broth microdilution method; assay type: functional
[12] = system: Acinetobacter baumannii; assay: Antimicrobial activity against Acinetobacter baumannii A24C after 4 days by broth microdilution method; assay type: functional; conditions: 96 h
[13] = system: Acinetobacter baumannii; assay: Antimicrobial activity against Acinetobacter baumannii A24D after 4 days by agar dilution method; assay type: functional; conditions: 96 h
In short: (§1)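 Fresh cultures were passaged overnight on tigecycline-containing Mueller-Hinton II agar, boiled before inoculation to prevent tigecycline oxidative degradation. […] Inoculum was 0.5 McFarland. Tigecycline MICs were recorded daily by agar dilution.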

[14] = system: Acinetobacter baumannii; assay: Antimicrobial activity against Acinetobacter baumannii A24A after 4 days by agar dilution method; assay type: functional; conditions: 96 h; in short: as §1
[15] = system: Acinetobacter baumannii; assay: Antimicrobial activity against Acinetobacter baumannii B46 by agar dilution method; assay type: functional
In short: (§2)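 Tigecycline MIC first estimated by Etest, then confirmed by agar dilution on Mueller-Hinton II agar. Strains were grown in LB broth.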

[16] = system: Acinetobacter baumannii; assay: Antimicrobial activity against Acinetobacter baumannii C75 by agar dilution method; assay type: functional; in short: as §2
[17] = system: Acinetobacter baumannii; assay: Inhibition of AdeABC efflux pump protein in Acinetobacter baumannii B46 assessed as ethidium bromide accumulation at 100 uM; parameters: scale not given: the % may be the effect or the level left
In short: (§3)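 Overnight cells pelleted and resuspended to A600 0.2 in sodium phosphate buffer pH 7.0, with ethidium bromide at 2 μg/ml final. Incubated 420 s, then CCCP (protonophore) added at 100 μM final for a further 180 s. Fluorescence read at ex 530/em 600 nm, cell-only background subtracted, and expressed as percent increase in accumulation after CCCP.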

[18] = system: Acinetobacter baumannii; assay: Antimicrobial activity against Acinetobacter baumannii A24D after 4 days in presence of efflux pump inhibitor phenyl-arginine-beta-naphthylamide by agar dilution method; assay type: functional; conditions: 96 h
In short: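 Tigecycline MIC determined by agar dilution on Mueller-Hinton agar containing PABN, for bacteria from the final day of growth. PABN was dissolved in water as a 25 mg/ml stock and added to agar cooled to 50°C.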

[19] = system: Acinetobacter baumannii; assay: Antimicrobial activity against Acinetobacter baumannii A24C after 4 days by agar dilution method; assay type: functional; conditions: 96 h; in short: as §1
[20] = system: Acinetobacter baumannii; assay: Inhibition of AdeABC efflux pump protein in Acinetobacter baumannii A24D assessed as ethidium bromide accumulation at 100 uM; parameters: scale not given: the % may be the effect or the level left
In short: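 Overnight cells were pelleted and resuspended to A600 0.2 in sodium phosphate buffer, pH 7.0. Ethidium bromide was added at 2 μg/ml final and incubated 420 s. CCCP was then added at 100 μM final for a further 180 s. Fluorescence was read at ex 530 / em 600 nm, with cell-only background subtracted. The value is the percent increase in accumulation after CCCP.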

[21] = system: Acinetobacter baumannii; assay: Antimicrobial activity against Acinetobacter baumannii A24B after 4 days by agar dilution method; assay type: functional; conditions: 96 h; in short: as §1
[22] = system: Acinetobacter baumannii; assay: Antimicrobial activity against Acinetobacter baumannii C75 in presence of efflux pump inhibitor phenyl-arginine-beta-naphthylamide by agar dilution method; assay type: functional
[23] = system: Acinetobacter baumannii; assay: Antimicrobial activity against Acinetobacter baumannii B46 in presence of efflux pump inhibitor phenyl-arginine-beta-naphthylamide by agar dilution method; assay type: functional
[24] = system: Acinetobacter baumannii; assay: Inhibition of AdeABC efflux pump protein in Acinetobacter baumannii A24 assessed as ethidium bromide accumulation at 100 uM; parameters: scale not given: the % may be the effect or the level left; in short: as §3
[25] = system: Acinetobacter baumannii; assay: Antimicrobial activity against Acinetobacter baumannii A24 by agar dilution method; assay type: functional; in short: as §2
[26] = system: Acinetobacter baumannii; assay: Inhibition of AdeABC multidrug efflux pump in Acinetobacter baumannii C75 assessed as ethidium bromide accumulation at 100 uM; parameters: scale not given: the % may be the effect or the level left; in short: as §3
[27] = system: Acinetobacter baumannii; assay: Antimicrobial activity against Acinetobacter baumannii D54 by agar dilution method; assay type: functional
In short: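 Tigecycline MIC screened by Etest and confirmed by agar dilution on Mueller-Hinton II agar; strains cultivated in LB broth.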

[28] = system: Acinetobacter baumannii; assay: Antimicrobial activity against Acinetobacter baumannii A24 in presence of efflux pump inhibitor phenyl-arginine-beta-naphthylamide by agar dilution method; assay type: functional
[29] = system: Acinetobacter baumannii; assay: Inhibition of AdeABC efflux pump protein in Acinetobacter baumannii D54 assessed as ethidium bromide accumulation at 100 uM; parameters: scale not given: the % may be the effect or the level left; in short: as §3

Row | Compound | MIC [1] | MIC [2] | MIC [3] | MIC [4] | MIC [5] | MIC [6] | MIC [7] | MIC [8] | MIC [9] | MIC [10] | MIC [11] | MIC [12] | also measured
1 | C[C@@H](O)[C@H]1C(=O)N2C(C(=O)O)=C(SCCNC=N)C[C@H]12 [IMIPENEM ANHYDROUS] | 1.5 µg/mL (≈ 5.01 µM) | 0.125 µg/mL | 0.064 µg/mL | 0.5 µg/mL (≈ 1.67 µM) | 0.032 µg/mL | 0.125 µg/mL (≈ 0.418 µM) | 0.25 µg/mL | 1.5 µg/mL (≈ 5.01 µM) | 0.125 µg/mL (≈ 0.418 µM) | 0.125 µg/mL (≈ 0.418 µM) | 0.38 µg/mL (≈ 1.27 µM) | 0.19 µg/mL (≈ 0.635 µM) | 
2 | CC(C)(O/N=C(\C(=O)N[C@@H]1C(=O)N2C(C(=O)[O-])=C(C[n+]3ccccc3)CS[C@H]12)c1csc(N)n1)C(=O)O [CEFTAZIDIME] | 96 µg/mL (≈ 176 µM) | 8 µg/mL | 32 µg/mL | > 256 µg/mL | 96 µg/mL | > 256 µg/mL | 8 µg/mL | 192 µg/mL (≈ 351 µM) | 4 µg/mL (≈ 7.32 µM) | > 256 µg/mL | > 256 µg/mL | > 256 µg/mL | 
3 | O=C(O)c1cn(C2CC2)c2cc(N3CCNCC3)c(F)cc2c1=O [CIPROFLOXACIN] | 128 µg/mL (≈ 386 µM) | 256 µg/mL | 128 µg/mL | 512 µg/mL (≈ 1550 µM) | 128 µg/mL | 256 µg/mL (≈ 773 µM) | 128 µg/mL | 512 µg/mL (≈ 1550 µM) | 0.25 µg/mL (≈ 0.754 µM) | 256 µg/mL (≈ 773 µM) | 256 µg/mL (≈ 773 µM) | 256 µg/mL (≈ 773 µM) | 
4 | CN(C)c1ccc(O)c2c1C[C@H]1C[C@H]3[C@H](N(C)C)C(O)=C(C(N)=O)C(=O)[C@@]3(O)C(O)=C1C2=O [MINOCYCLINE] | 0.25 µg/mL (≈ 0.546 µM) | 1 µg/mL | 8 µg/mL | 32 µg/mL (≈ 69.9 µM) | 2 µg/mL | 16 µg/mL (≈ 35 µM) | 0.25 µg/mL | 2 µg/mL (≈ 4.37 µM) | 0.125 µg/mL (≈ 0.273 µM) | 12 µg/mL (≈ 26.2 µM) | 32 µg/mL (≈ 69.9 µM) | 16 µg/mL (≈ 35 µM) | 
5 | CO/N=C(\C(=O)N[C@@H]1C(=O)N2C(C(=O)[O-])=C(C[N+]3(C)CCCC3)CS[C@H]12)c1csc(N)n1 [CEFEPIME] | > 256 µg/mL | 16 µg/mL | 1 µg/mL | 16 µg/mL (≈ 33.3 µM) | 3 µg/mL | 12 µg/mL (≈ 25 µM) | 128 µg/mL | > 256 µg/mL | 1.5 µg/mL (≈ 3.12 µM) | 12 µg/mL (≈ 25 µM) |  | 16 µg/mL (≈ 33.3 µM) | 
6 | NC[C@H]1O[C@H](O[C@H]2[C@H](O)[C@@H](O[C@H]3O[C@H](CO)[C@@H](O)[C@H](N)[C@H]3O)[C@H](N)C[C@@H]2N)[C@H](N)C[C@@H]1O [TOBRAMYCIN] | 24 µg/mL (≈ 51.3 µM) | 6 µg/mL | 8 µg/mL | 16 µg/mL (≈ 34.2 µM) | 3 µg/mL | 4 µg/mL (≈ 8.56 µM) | 16 µg/mL | 16 µg/mL (≈ 34.2 µM) | 0.75 µg/mL (≈ 1.6 µM) | 3 µg/mL (≈ 6.42 µM) | 4 µg/mL (≈ 8.56 µM) | 6 µg/mL (≈ 12.8 µM) | 
7 | C[C@@H](O)[C@H]1C(=O)N2C(C(=O)O)=C(S[C@@H]3CN[C@H](C(=O)N(C)C)C3)[C@H](C)[C@H]12 [MEROPENEM] | 4 µg/mL (≈ 10.4 µM) | 0.125 µg/mL | 0.094 µg/mL | 2 µg/mL (≈ 5.22 µM) | 0.094 µg/mL | 0.75 µg/mL (≈ 1.96 µM) | 0.25 µg/mL | 4 µg/mL (≈ 10.4 µM) | 0.25 µg/mL (≈ 0.652 µM) | 0.75 µg/mL (≈ 1.96 µM) | 1 µg/mL (≈ 2.61 µM) | 0.75 µg/mL (≈ 1.96 µM) | 
8 | O=C(N[C@H](CO)[C@H](O)c1ccc([N+](=O)[O-])cc1)C(Cl)Cl [CHLORAMPHENICOL] | 32 µg/mL (≈ 99 µM) | 8 µg/mL | 4 µg/mL | 16 µg/mL (≈ 49.5 µM) | 12 µg/mL | 96 µg/mL (≈ 297 µM) | 8 µg/mL | 32 µg/mL (≈ 99 µM) | 0.25 µg/mL (≈ 0.774 µM) | 96 µg/mL (≈ 297 µM) | 16 µg/mL (≈ 49.5 µM) | 96 µg/mL (≈ 297 µM) | 
9 | CCN1CCN(C(=O)N[C@@H](C(=O)N[C@@H]2C(=O)N3[C@@H]2SC(C)(C)[C@@H]3C(=O)O)c2ccccc2)C(=O)C1=O [PIPERACILLIN] | 256 µg/mL (≈ 495 µM) | 8 µg/mL | 1 µg/mL | 24 µg/mL (≈ 46.4 µM) | 3 µg/mL | 12 µg/mL (≈ 23.2 µM) |  | 48 µg/mL (≈ 92.7 µM) | 16 µg/mL (≈ 30.9 µM) | 12 µg/mL (≈ 23.2 µM) | 16 µg/mL (≈ 30.9 µM) | 16 µg/mL (≈ 30.9 µM) | 
10 | CN(C)c1cc(NC(=O)CNC(C)(C)C)c(O)c2c1C[C@H]1C[C@H]3[C@H](N(C)C)C(O)=C(C(N)=O)C(=O)[C@@]3(O)C(O)=C1C2=O [TIGECYCLINE] |  |  |  |  |  |  |  |  |  |  |  |  | MIC [13]: 24 µg/mL (≈ 41 µM); MIC [14]: 2 µg/mL (≈ 3.41 µM); MIC [15]: 4 µg/mL (≈ 6.83 µM); MIC [16]: 16 µg/mL (≈ 27.3 µM); Activity [17]: 115%; MIC [18]: 2 µg/mL; MIC [19]: 6 µg/mL (≈ 10.2 µM); Activity [20]: 114%; MIC [21]: 2 µg/mL (≈ 3.41 µM); MIC [22]: 4 µg/mL; MIC [23]: 1 µg/mL; Activity [24]: 52%; MIC [25]: 2 µg/mL (≈ 3.41 µM); Activity [26]: 206%; MIC [27]: 0.125 µg/mL (≈ 0.213 µM); MIC [28]: 2 µg/mL; Activity [29]: 31%
